Results reported in ChEMBL document CHEMBL4251758, “Small Molecule Inhibition of MicroRNA miR-21 Rescues Chemosensitivity of Renal-Cell Carcinoma to Topotecan” (J Med Chem, 2018).
Calls of active or inactive are those of the source. No cut-off for these calls is given here.

Experiments:
[1] = tested on: A498; experiment: Decrease in mature miR-21 expression levels in human A498 cells at 10 uM after 48 hrs by qRT-PCR analysis; type: functional, cell-based
[2] = tested on: MIA PaCa-2; experiment: Cytotoxicity against human MIAPaCa2 cells after 72 hrs by XTT assay; type: functional, cell-based; conditions: MIA PaCa-2, 72 h
In short: (§1)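 Cells seeded at 500 per well, incubated overnight, then exposed to increasing compound concentrations (0.1% DMSO final, DMSO control) in triplicate for 72 h. Activated XTT added; absorbance read at 450 nm with 630 nm background at start and after 4 h at 37 °C, 5% CO2. Change normalized to DMSO as % viability; IC50 from variable-slope sigmoidal fit; three independent measurements.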

[3] = tested on: SK-OV-3; experiment: Decrease in mature miR-21 expression levels in human SKOV3 cells at 10 uM after 48 hrs by qRT-PCR analysis; type: functional, cell-based
[4] = biological target: microRNA 21; experiment: Inhibition of miR-21 RNA in human A498 cells assessed as potentiation of topotecan-induced inhibition of colony formation by measuring topotecan IC50 at 10 uM after 2 weeks by crystal violet staining-based microscopic analysis (reference value: 2 uM); type: cell-based
In short: (§2)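 A498 cells, 10,000 per well, seeded in 0.45% low-melt agarose in DMEM over a 0.7% agarose base layer, containing increasing compound concentrations or DMSO (0.1% final), in triplicate. For combinations, the inhibitor was held at 10 μM. After 2 weeks, colonies were stained with 0.1% crystal violet and imaged by z-stack microscopy. Colony counts were normalized to DMSO; IC50 from sigmoidal fit.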

[5] = tested on: microRNA 21; experiment: Inhibition of miR-21 RNA in human A498 cells assessed as increase in PDCD4 expression at 10 uM after 48 hrs by Western blot analysis relative to control; type: cell-based
In short: (§3)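 A498 cells, 250,000 per well, treated with 10 μM compound or DMSO (0.1%) for 48 h and lysed in RIPA buffer. Lysates were run on 10% SDS-PAGE, transferred to PVDF, and probed with rabbit anti-PTEN, anti-PDCD4 and anti-GAPDH, then HRP secondary. Chemiluminescence densitometry was normalized to GAPDH, then to DMSO.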

[6] = tested on: A549; experiment: Decrease in mature miR-21 expression levels in human A549 cells at 10 uM after 48 hrs by qRT-PCR analysis; type: functional, cell-based
[7] = biological target: Luciferin 4-monooxygenase (Photinus pyralis) (UniProt P08659); experiment: Inhibition of firefly luciferase activity up to 50 uM
[8] = tested on: A498; experiment: Cytotoxicity against human A498 cells after 72 hrs by XTT assay; type: functional, cell-based; conditions: A498, 72 h; in short: as §1
[9] = tested on: microRNA 21; experiment: Inhibition of miR-21 RNA in human A498 cells assessed as potentiation of topotecan-induced inhibition of colony formation by measuring reduction in topotecan IC50 at 10 uM after 2 weeks by crystal violet staining-based microscopic analysis relative to topotecan alone; type: cell-based; in short: as §2
[10] = tested on: A498; experiment: Inhibition of colony formation of human A498 cells up to 10 uM after 2 weeks by crystal violet staining-based microscopic analysis; type: functional, cell-based; in short: as §2
[11] = tested on: HeLa; experiment: Effect on primary miR-21 expression levels in human HeLa cells at 10 uM after 48 hrs by qRT-PCR analysis; type: functional, cell-based
In short: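 HeLa cells were treated with 10 μM compound or DMSO (1% final) for 48 h, then RNA was isolated. 50 ng RNA was reverse-transcribed with iScript. TaqMan qPCR used pri-miR-21 and GAPDH primers. Triplicate Ct values were normalized to GAPDH and to DMSO controls by the 2−ΔΔCt method.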

[12] = tested on: microRNA 21; experiment: Inhibition of miR-21 RNA in human A498 cells assessed as increase in PTEN expression at 10 uM after 48 hrs by Western blot analysis relative to control; type: cell-based; in short: as §3
[13] = tested on: U-87 MG; experiment: Cytotoxicity against human U87 cells after 72 hrs by XTT assay; type: functional, cell-based, U-87MG ATCC; in short: as §1
[14] = tested on: microRNA 21; experiment: Inhibition of miR-21 RNA in human A498 cells assessed as potentiation of topotecan-induced cytotoxicity after 72 hrs by XTT assay; type: cell-based
In short: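 The chemotherapeutic agent (topotecan) was titrated while the miR-21 inhibitor was held at a fixed concentration, 0.1% DMSO final, in triplicate. Cells were seeded at 500 per well and treated after overnight attachment. After 72 h, XTT was read at 450 nm (630 nm background) at start and after 4 h. Signal normalized to DMSO; IC50 from variable-slope sigmoidal fit.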

[15] = tested on: MCF7; experiment: Cytotoxicity against human MCF7 cells after 72 hrs by XTT assay; type: functional, cell-based; conditions: MCF7, 72 h; in short: as §1
[16] = tested on: A 172; experiment: Cytotoxicity against human A172 cells after 72 hrs by XTT assay; type: functional, cell-based; conditions: A 172, 72 h; in short: as §1
[17] = tested on: HeLa; experiment: Effect on mature miR-21 expression levels in human HeLa cells at 10 uM after 48 hrs by qRT-PCR analysis; type: functional, cell-based
In short: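 HeLa cells, 150,000 per well, grown overnight and exposed to 10 μM compound or DMSO (1% final) for 48 h at 37 °C. RNA was isolated and 100 ng reverse-transcribed with miR-21 or RNU19 TaqMan RT primers. TaqMan qPCR run for 40 cycles. Triplicate Ct values converted to levels relative to DMSO by the 2−ΔΔCt method.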

[18] = tested on: microRNA 21; experiment: Inhibition of promoter activity of miR-21 RNA (unknown origin) transfected in human HeLa cells at 10 uM after 48 hrs by Bright-Glo luciferase reporter gene assay; type: cell-based
In short: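 HeLa cells, 10,000 per well, treated after overnight attachment with 10 μM compound or DMSO (0.1% final) in triplicate for 48 h. Cells were then transfected for 3 h with 100 ng pGL4-miR21P (miR-21 promoter driving firefly luciferase) or empty pGL4.10. Medium was replaced with compound-containing medium for a further 24 h, followed by Bright-Glo luminescence read.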

[19] = tested on: HeLa; experiment: Inhibition of miR-182 RNA (unknown origin) transfected in human HeLa cells at 10 uM after 48 hrs by Bright-Glo luciferase reporter gene assay; type: cell-based
[20] = Stabilization of pre-miR-21 RNA (unknown origin) assessed as increase in melting temperature at 10 uM by UV-spectrophotometric analysis
In short: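 Melting-curve analysis of precursor miR-21 RNA run with test compound, with DMSO as the reference condition and tobramycin (10 μM) as a positive control for RNA binding and stabilisation. Read-out is the shift in melting temperature of pre-miR-21 relative to the DMSO sample.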

[21] = tested on: microRNA 21; experiment: Inhibition of miR-21 RNA in human A498 cells assessed as potentiation of topotecan-induced apoptosis by measuring increase in caspase-3/7 activity at 10 uM after 24 hrs by Caspase-Glo 3/7 assay relative to control; type: cell-based; set-up: scale not given: the % may be the effect or the level left
In short: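 A498 cells, 10,000 per well, treated after overnight attachment for 24 h with DMSO (0.1%), 400 nM topotecan, 10 μM inhibitor, or topotecan plus inhibitor at those levels. Caspase-3/7 activity read by Caspase-Glo 3/7 luminescence and normalized to DMSO. At least three independent experiments; unpaired t test.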

Luciferin 4-monooxygenase (Photinus pyralis), sequence (P08659 whole entry): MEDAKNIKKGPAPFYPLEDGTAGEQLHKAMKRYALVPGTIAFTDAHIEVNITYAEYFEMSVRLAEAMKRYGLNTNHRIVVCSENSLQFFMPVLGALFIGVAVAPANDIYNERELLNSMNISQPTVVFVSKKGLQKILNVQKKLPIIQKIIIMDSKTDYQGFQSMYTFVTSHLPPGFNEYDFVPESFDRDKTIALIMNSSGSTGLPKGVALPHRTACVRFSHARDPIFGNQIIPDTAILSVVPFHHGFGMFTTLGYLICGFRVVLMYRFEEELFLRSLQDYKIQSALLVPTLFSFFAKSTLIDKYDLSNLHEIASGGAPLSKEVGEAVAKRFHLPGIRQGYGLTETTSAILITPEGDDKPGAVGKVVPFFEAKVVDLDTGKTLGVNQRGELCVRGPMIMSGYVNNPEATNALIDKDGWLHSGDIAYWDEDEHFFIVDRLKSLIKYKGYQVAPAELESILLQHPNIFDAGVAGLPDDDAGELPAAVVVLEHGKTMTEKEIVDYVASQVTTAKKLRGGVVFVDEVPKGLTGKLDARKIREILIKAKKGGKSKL

IC50 [4]: 0.074 µM | inhibition [7]: inactive | Activity [20]: inactive
Compound: C#CCOc1ccc(-c2noc(-c3nnn(-c4cccc(/C(C)=N/O)c4)c3N)n2)cc1
Activity [1]: inactive | IC50 [2]: 6.7 µM | Activity [3]: inactive | fold change (FC) [5]: 9.5 | Activity [6]: inactive | IC50 [8]: > 100 µM | fold change (FC) [9]: 27 | inhibition [10]: inactive | Activity [11]: inactive | fold change (FC) [12]: 1.5 | IC50 [13]: 3.3 µM | inhibition [14]: Dose-dependent effect | IC50 [15]: 4.5 µM | IC50 [16]: 4.6 µM | Activity [17]: inactive | inhibition [18]: inactive | inhibition [19]: inactive | Activity [21]: 512%
